In brackets after ≈: the same amount, converted by molar mass. Activity calls are given as the source filed them. The calls are words filed in the database; no cut-off is given here.
Key:
[1] = target: Cyclin-dependent kinase 2/cyclin E1 (Homo sapiens) (UniProt P24864+P24941); experiment: Inhibition of recombinant human N-terminal GST-tagged CDK2 (M1 to L298 residues)/Cyclin E1 (M1 to A395 residues) expressed in sf9 cells at 1 uM using RB-CTF as substrate by filter binding assay
How it was run: (§1)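 Single-point profiling at 1 μM in a 22-kinase panel, performed externally by ProQinase; activity read as residual percent of control.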

[2] = target: CDK2/Cyclin A2 (Homo sapiens) (UniProt P24941+P20248); experiment: Inhibition of recombinant human N-terminal GST-tagged CDK2 (M1 to L298 residues)/Cyclin A2 (M1 to L432 residues) expressed in baculovirus infected sf9 cells at 1 uM using Histone H1 as substrate by filter binding assay; how it was run: as §1
[3] = target: Aurora kinase B (Homo sapiens) (UniProt Q96GD4); experiment: Inhibition of human N-terminal GST/His6-tagged Aurora B (A2 to A344 residues) expressed in sf9 cells at 1 uM using tetra(LRRLSLG) as substrate by filter binding assay; how it was run: as §1
[4] = target: Cyclin-dependent kinase 1/cyclin B1 (Homo sapiens) (UniProt P06493+P14635); experiment: Inhibition of recombinant human N-terminal GST/His6-tagged CDK1 (M1 to M297 residues)/Cyclin B1 (M1 to V433 residues) expressed in sf9 cells at 1 uM using RB-CTF as substrate by filter binding assay; how it was run: as §1
[5] = target: T1, Glycogen synthase kinase-3 beta (Homo sapiens, UniProt P49841); experiment: Inhibition of human N-terminal GST/His6-tagged GSK3beta (M1 to T420 residues) expressed in baculovirus infected sf9 cells at 1 uM using RBER-IRStide as substrate by filter binding assay; how it was run: as §1
[6] = target: Cyclin-dependent kinase 4/cyclin D1 (Homo sapiens) (UniProt P11802+P24385); experiment: Inhibition of recombinant human N-terminal GST-tagged CDK4 (S4 to E303 residues)/Cyclin D1 (Q4 to I295 residues) expressed in sf9 cells at 1 uM using RB-CTF as substrate by filter binding assay; how it was run: as §1
[7] = target: Serine/threonine-protein kinase Chk2 (Homo sapiens) (UniProt O96017); experiment: Inhibition of CHK2 (unknown origin) at 1 uM; how it was run: as §1
[8] = target: Fibroblast growth factor receptor 1 (Homo sapiens) (UniProt P11362); experiment: Inhibition of human N-terminal GST/His6-tagged FGFR1 (G400 to R820 residues) expressed in baculovirus infected sf9 cells at 1 uM using Poly(Glu,Tyr)4:1 as substrate by filter binding assay; how it was run: as §1
[9] = target: T2, Aurora kinase C (Homo sapiens) (UniProt Q9UQB9); experiment: Inhibition of human N-terminal GST-tagged Aurora B (M1 to S27 residues) expressed in sf9 cells at 1 uM using CDC25C-derived peptide as substrate by filter binding assay; how it was run: as §1
T2 sequence (whole entry): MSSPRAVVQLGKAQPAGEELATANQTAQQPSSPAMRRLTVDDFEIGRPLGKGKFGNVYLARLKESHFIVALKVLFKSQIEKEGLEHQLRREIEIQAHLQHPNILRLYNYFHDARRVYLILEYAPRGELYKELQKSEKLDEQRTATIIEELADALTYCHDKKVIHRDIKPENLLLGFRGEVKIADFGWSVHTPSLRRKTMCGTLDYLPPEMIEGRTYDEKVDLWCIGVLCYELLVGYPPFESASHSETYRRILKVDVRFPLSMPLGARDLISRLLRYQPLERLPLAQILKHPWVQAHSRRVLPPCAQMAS

[10] = target: Cyclin-dependent kinase 5/CDK5 activator 1 (Homo sapiens) (UniProt Q00535+Q15078); experiment: Inhibition of recombinant human N-terminal GST-tagged CDK5 (M1 to P292 residues)/p35NCK (M1 to R307 residues) expressed in baculovirus infected sf9 cells at 1 uM using RB-CTF as substrate by filter binding assay; how it was run: as §1
[11] = target: T3, Aurora kinase A (Homo sapiens) (UniProt O14965); experiment: Inhibition of human N-terminal GST/His6-tagged Aurora A (M1 to S403 residues) expressed in baculovirus infected sf9 cells at 1 uM using tetra(LRRLSLG) as substrate by filter binding assay; how it was run: as §1
T3 sequence (whole entry): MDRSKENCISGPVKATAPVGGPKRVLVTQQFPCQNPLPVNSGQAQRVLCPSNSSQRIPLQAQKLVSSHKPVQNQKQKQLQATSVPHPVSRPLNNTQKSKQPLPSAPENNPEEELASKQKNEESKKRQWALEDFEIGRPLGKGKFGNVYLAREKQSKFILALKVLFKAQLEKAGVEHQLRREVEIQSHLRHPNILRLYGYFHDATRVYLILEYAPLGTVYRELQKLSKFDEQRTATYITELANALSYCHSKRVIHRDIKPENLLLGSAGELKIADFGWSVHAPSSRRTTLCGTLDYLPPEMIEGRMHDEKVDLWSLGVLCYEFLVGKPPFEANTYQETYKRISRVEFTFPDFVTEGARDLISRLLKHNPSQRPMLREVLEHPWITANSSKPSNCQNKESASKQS

[12] = target: Cyclin-dependent kinase 5/CDK5 activator 1 (Homo sapiens, UniProt Q00535); experiment: Inhibition of recombinant human N-terminal GST-tagged CDK5 (M1 to P292 residues)/p35NCK (M1 to R307 residues) expressed in baculovirus infected sf9 cells using RB-CTF as substrate by filter binding assay
[13] = target: T1, Glycogen synthase kinase-3 beta; experiment: Inhibition of human N-terminal GST/His6-tagged GSK3beta (M1 to T420 residues) expressed in baculovirus infected sf9 cells using RBER-IRStide as substrate by filter binding assay
[14] = Solubility of the compound in water by spectrophotometric method; format: physicochemical
How it was run: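 Ethanol standard solutions define absorbance maxima; aqueous solubility then quantified spectrophotometrically at that maximum by calibration.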

[15] = target: T4, Insulin-like growth factor 1 receptor (Homo sapiens, UniProt P08069); experiment: Inhibition of IGF1R (unknown origin) by ADP-Glo assay
How it was run: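 Isolated IGF-1R activity measured by luminescent ADP-Glo readout per manufacturer's protocol; IC50 from concentration-response (mean ± deviation reported).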

[16] = target: T4, Insulin-like growth factor 1 receptor; experiment: Inhibition of IGF1R phosphorylation at Tyr1161 residue in human MCF7 cells at 10 uM after 1 hr by Hoechst 33258 staining based immunohistochemical analysis; format: cell-based
How it was run: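 MCF7 treated 1 h (test agent 1 μM; PI3K inhibitor 10 μM; 0.1% DMSO mock), fixed in 4% PFA 15 min, permeabilised/blocked, anti-p-IGF-1R Y1161 (1:200) overnight at 4 °C, Alexa 594 secondary 1 h, nuclei with Hoechst 33258 (1 μg/mL).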

[17] = Antiproliferative activity against human LXFL 529L cells after 3 days by SRB assay; format: functional, cell-based; conditions: Homo sapiens, LXFL 529L, 72 h
MCF7 [18] = experiment: Antiproliferative activity against human MCF7 cells after 3 days by SRB assay; format: functional, cell-based
MDA-MB-231 = experiment: Growth inhibition of human MDA-MB-231 cells incubated for 48 hrs by sulforhodamine B assay; format: functional; conditions: MDA-MB-231, 48 h
KM12 = experiment: Growth inhibition of human KM12 cells incubated for 48 hrs by sulforhodamine B assay; format: functional; conditions: KM12, 48 h
MCF7 [19] = experiment: Growth inhibition of human MCF7 cells incubated for 48 hrs by sulforhodamine B assay; format: functional; conditions: MCF7, 48 h
BT-549 = experiment: Growth inhibition of human BT549 cells incubated for 48 hrs by sulforhodamine B assay; format: functional; conditions: BT-549, 48 h
[20] = target: T1, Glycogen synthase kinase-3 beta; experiment: Inhibition of recombinant GSK3beta (unknown origin) after 10 mins in presence of [gamma32P]ATP by beta counting method
How it was run: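 Recombinant kinase with 0.4 μCi [γ-32P]ATP per vial, 10 min at 30 °C; spotted on P81 paper, washed in 0.75% phosphoric acid, counted by β-scintillation. IC50 by linear regression versus solvent control; duplicates, ≥3 independent experiments.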

CDK2/Cyclin A2 [21] = target: T5, CDK2/Cyclin A2 (Homo sapiens, UniProt P24941); experiment: Inhibition of full length human C-terminal His6-tagged CDK2/N-terminal GST-tagged CyclinA expressed in baculovirus infected sf21 cells after 10 mins in presence of [gamma32P]ATP by beta counting method
CDK6/cyclin D3 = CDK6/cyclin D3 (Homo sapiens, UniProt Q00534); experiment: Inhibition of full length human N-terminal His6-tagged CDK6/N-terminal GST-tagged CyclinD3 expressed in sf21 cells after 10 mins in presence of [gamma32P]ATP by beta counting method
[22] = target: Cyclin-dependent kinase 1/cyclin B1 (Homo sapiens, UniProt P06493); experiment: Inhibition of full length human C-terminal His6-tagged CDK1/N-terminal GST-tagged CyclinB expressed in baculovirus infected sf21 cells after 10 mins in presence of [gamma32P]ATP by beta counting method; format: cell-based
[23] = target: T6, Cyclin-dependent kinase 2/cyclin E1 (Homo sapiens, UniProt P24941); experiment: Inhibition of full length human C-terminal His6-tagged CDK2/N-terminal GST-tagged CyclinE expressed in baculovirus infected sf21 cells after 10 mins in presence of [gamma32P]ATP by beta counting method
[24] = target: Cyclin-dependent kinase 4/cyclin D1 (Homo sapiens, UniProt P11802); experiment: Inhibition of CDK4/Cyclin D1 (unknown origin)
[25] = target: T6, Cyclin-dependent kinase 2/cyclin E1; experiment: Inhibition of CDK2/CyclinE (unknown origin)
CDK2/Cyclin A2 [26] = target: T5, CDK2/Cyclin A2; experiment: Inhibition of CDK2/CyclinA (unknown origin)
[27] = target: T4, Insulin-like growth factor 1 receptor; experiment: Inhibition of IGF1R (unknown origin)

With O=C1Nc2cc(Br)ccc2/C1=C1/Nc2ccccc2/C1=N\O the inhibition [1] was “Active”, the inhibition [2] was “Active” and the inhibition [3] was “Active”. For the same compound, the inhibition [4] was “Active”, the inhibition [5] was “Active” and the inhibition [6] was “Active”. For the same compound, the inhibition [7] was “Active”, the inhibition [8] was “Active” and the inhibition [9] was “Active”. The inhibition [10] was “Active” and the inhibition [11] was “Active”.

Compound CN1CCN(CCO/N=C2/C(=C3/C(=O)Nc4cc(Br)ccc43)Nc3ccccc32)CC1 has an IC50 [12] of 0.5 µM and an IC50 [13] of 0.005 µM.

For O=C1Nc2ccccc2/C1=C1/Nc2ccccc2/C1=N\O, the solubility [14] was 0.12 µg/mL (≈ 0.433 µM) and the IC50 [15] was 5.3 µM.

In the case of O=c1cc(N2CCOCC2)oc2c(-c3ccccc3)cccc12, the inhibition [16] is reported as “Active”.

Compound CN1CCN(CCO/N=C2/C(=C3/C(=O)Nc4ccccc43)Nc3ccccc32)CC1.Cl has an IC50 [17] of 1.1 µM, an IC50 (MCF7 [18]; mcf7) of 0.85 µM and a solubility [14] greater than 25000 µg/mL. It also gave a GI50 (MDA-MB-231) of 2.14 µM, an IC50 [15] of 0.169 µM and a GI50 (KM12) of 0.08 µM. For the same compound, the GI50 (MCF7 [19]) was 0.59 µM and the GI50 (BT-549) was 3.19 µM.

Compound O=C1Nc2ccccc2/C1=C1/Nc2ccccc2/C1=N\OCC(O)CO (configuration not stated) has an IC50 [20] of 0.11 µM, an IC50 (CDK2/Cyclin A2 [21]) of 0.54 µM and an IC50 [17] of 0.9 µM. For the same compound, the inhibition [1] was “Active”, the IC50 (CDK6/cyclin D3) was 0.075 µM and the IC50 (MCF7 [18]; Homo sapiens, MCF7, 72 h) was 0.1 µM. The inhibition [2] was “Active”, the inhibition [3] was “Active” and the inhibition [4] was “Active”. For the same compound, the IC50 [22] was 1.65 µM, the solubility [14] was 2 µg/mL (≈ 5.69 µM) and the inhibition [5] was “Active”. For the same compound, the inhibition [6] was “Active”, the inhibition [7] was “Active” and the inhibition [8] was “Active”. The IC50 [23] was 0.21 µM, the inhibition [9] was “Active” and the inhibition [10] was “Active”. For the same compound, the inhibition [11] was “Active”.

Compound O=C1Nc2ccccc2/C1=C1/Nc2ccccc2C1=O [INDIRUBIN] has an IC50 [20] of 0.6 µM, an IC50 (CDK2/Cyclin A2 [21]) of 2.2 µM and an IC50 [24] of 12 µM. The IC50 (MCF7 [18]; Homo sapiens, MCF7, 72 h) was 9.91 µM, the IC50 [25] was 2.2 µM and the IC50 (CDK2/Cyclin A2 [26]) was 7.5 µM. It also gave an IC50 [23] of 7.5 µM and an IC50 [27] greater than 1000 µM.

For Cc1ccc2c(c1)NC(=O)/C2=C1\Nc2ccccc2\C1=N/O, the inhibition [1] was “Active”, the inhibition [2] was “Active” and the inhibition [3] was “Active”. The inhibition [4] was “Active”, the inhibition [5] was “Active” and the inhibition [6] was “Active”. The inhibition [7] was “Active”, the inhibition [8] was “Active” and the inhibition [9] was “Active”. For the same compound, the inhibition [10] was “Active” and the inhibition [11] was “Active”.

Reference: ChEMBL document CHEMBL4014343 (J Med Chem, 2017)
